The text below walks through data of ChEMBL document CHEMBL4152323, “N-(1,3,4-oxadiazol-2-yl)benzamide analogs, bacteriostatic agents against methicillin- and vancomycin-resistant bacteria” (Eur J Med Chem, 2018).

In brackets after ≈: the same amount, converted by molar mass. Activity calls are given as the source filed them. No cut-off for these calls is given here. Bounds are passed on as bounds.

One test concerns Listeria monocytogenes. The experiment in a line: Bacteriostatic activity against Listeria monocytogenes ATCC 19115 after 20 hrs by broth microdilution method. The class given is functional. The following applies: ATCC 19115, 20 h. In short, it runs like this:
(§1)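 MIC by broth microdilution across 128 to 1 μg/mL in 96-well plates, 37 °C for at least 20 h. MIC is the lowest concentration with no visible growth.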
Background: Dilution methods test growth across graded concentrations, often in twofold steps.

Test [1] deals with Enterococcus faecalis. The experiment in a line: Bacteriostatic activity against vancomycin-resistant Enterococcus faecalis ATCC 51575 after 20 hrs by broth microdilution method. The class given is functional. Particulars: ATCC 51575, 20 h. In outline:
(§2)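 Broth microdilution MIC over 128 to 1 μg/mL, run alongside methicillin, linezolid and vancomycin. MIC taken as the lowest concentration with no visible growth.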

Test [2] concerns Staphylococcus aureus. Put plainly: Antibacterial activity against Staphylococcus aureus assessed as growth inhibition at 16 ug/ml after 24 hrs. The test is classed as functional, organism-based. In short, it runs like this: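 S. aureus grown in Mueller Hinton Broth to early exponential phase, then exposed to compound (16 μg/mL; DMSO stocks 10 mg/mL) or DMSO in duplicate, 37 °C for 24 h. OD600 read; percent normalized OD600 = (X − media blank)/(DMSO control − media blank) × 100.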

The subject of test [3] is Staphylococcus aureus. The experiment in a line: Bacteriostatic activity against methicillin-resistant Staphylococcus aureus ATCC 33592 after 20 hrs by broth microdilution method. The test is classed as functional. Particulars: ATCC 33592, 20 h. In short, it runs like this:
as §2

The subject of test [4] is Staphylococcus aureus. The experiment in a line: Bacteriostatic activity against Staphylococcus aureus ATCC 25923 after 20 hrs by broth microdilution method. The test is classed as functional. The following applies: ATCC 25923, 20 h. In outline:
as §2

Test [5] has as its system Enterococcus faecalis. Put plainly: Bacteriostatic activity against Enterococcus faecalis ATCC 29212 after 20 hrs by broth microdilution method. The test is classed as functional. The following applies: ATCC 29212, 20 h. In outline: as §2
Test [6] has as its system Escherichia coli. Put plainly: Bacteriostatic activity against Escherichia coli BW25113 after 20 hrs by broth microdilution method. Particulars: BW25113, 20 h. The class given is functional. In short, it runs like this:
as §1

In test [7] the test system is Escherichia coli. The experiment in a line: Bacteriostatic activity against AcrAB-tolC deficient Escherichia coli JW5503-1 after 20 hrs by broth microdilution method. The test is classed as functional. The following applies: JW5503-1, 20 h. In short, it runs like this:
as §1

The subject of a further test is Pseudomonas aeruginosa. The experiment in a line: Bacteriostatic activity against Pseudomonas aeruginosa ATCC 15442 after 20 hrs by broth microdilution method. The test is classed as functional. In outline:
as §1

Another test concerns Klebsiella pneumoniae. Put plainly: Bacteriostatic activity against Klebsiella pneumoniae BAA 1706 after 20 hrs by broth microdilution method. The test is classed as functional. In short, it runs like this: as §1
The subject of another test is Acinetobacter baumannii. Put plainly: Bacteriostatic activity against Acinetobacter baumannii ATCC 19606 after 20 hrs by broth microdilution method. Particulars: ATCC 19606 = CIP 70.34 = JCM 6841. The class given is functional. In outline: as §1

Usually MIC stands for the lowest concentration found to suppress growth. Low readings indicate greater potency, high ones weaker potency. As to `C[C@@H]1C[C@H](C)CN(S(=O)(=O)c2ccc(C(=O)Nc3nnc(-c4ccc(Cl)cc4)o3)cc2)C1` (mixture of isomers), the MIC was 2 mg/L with Listeria monocytogenes; 2 mg/L in the test on Enterococcus faecalis [1]; 1 mg/L against Staphylococcus aureus [3]; 2 mg/L in the test on Staphylococcus aureus [4]; 4 mg/L with Enterococcus faecalis [5]. For the same compound, the “growth inhibition (GI)” value in the test on Staphylococcus aureus [2] is “Active”.

For the compound `C[C@@H]1C[C@H](C)CN(S(=O)(=O)c2ccc(C(=O)Nc3nnc(-c4ccc(Br)cc4)o3)cc2)C1` (mixture of isomers), the MIC against Listeria monocytogenes was found to be 4 mg/L; against Enterococcus faecalis [1], 4 mg/L; in the test with Staphylococcus aureus [3], 4 mg/L; against Staphylococcus aureus [4], 2 mg/L; in the test on Enterococcus faecalis [5] it was 4 mg/L. Further, in the test on Staphylococcus aureus [2], the “growth inhibition (GI)” value is “Active”.

For the compound `O=C(Nc1nnc(-c2cccs2)o1)c1ccc(S(=O)(=O)N2CCCCC2)cc1`, the minimum inhibitory concentration (MIC) stood at 32 mg/L (≈ 76.5 µM) with Listeria monocytogenes; 64 mg/L (≈ 153 µM) in the test with Enterococcus faecalis [1]; 32 mg/L (≈ 76.5 µM) against Staphylococcus aureus [3]; 32 mg/L (≈ 76.5 µM) against Staphylococcus aureus [4]; 16 mg/L (≈ 38.2 µM) against Enterococcus faecalis [5]. Also, in the test on Staphylococcus aureus [2], the “growth inhibition (GI)” value was “Active”.

Turning to `COc1cccc(-c2nnc(NC(=O)c3ccc(S(=O)(=O)N(C)CC4CCCO4)cc3)o2)c1` (stereo not given), the MIC in the test on Listeria monocytogenes, in the test with Enterococcus faecalis [1], against Staphylococcus aureus [3], against Staphylococcus aureus [4] and against Enterococcus faecalis [5] was 32 mg/L (≈ 67.7 µM) in each case. Moreover, in the test with Staphylococcus aureus [2], the “growth inhibition (GI)” value is “Active”.

For `O=C(Nc1nnc(-c2ccc(Cl)cc2)o1)c1ccc(S(=O)(=O)N2CCCC2)cc1`, the minimum inhibitory concentration (MIC) against Listeria monocytogenes stood at 16 mg/L (≈ 37 µM); against Enterococcus faecalis [1] it was 16 mg/L (≈ 37 µM); against Staphylococcus aureus [3], 8 mg/L (≈ 18.5 µM); with Staphylococcus aureus [4], 16 mg/L (≈ 37 µM); with Enterococcus faecalis [5], 16 mg/L (≈ 37 µM). Besides, in the test on Staphylococcus aureus [2], the “growth inhibition (GI)” value is “Active”.

`CCOC(=O)c1nnc(NC(=O)c2ccc(S(=O)(=O)N3C[C@H](C)C[C@H](C)C3)cc2)o1`: the “growth inhibition (GI)” value in the test with Staphylococcus aureus [2] is “inactive”.

For `CC1CCCCN1S(=O)(=O)c1ccc(C(=O)Nc2nnc(-c3cccs3)o2)cc1` (stereo not given), the MIC in the test on Listeria monocytogenes is 16 mg/L (≈ 37 µM); with Enterococcus faecalis [1], 16 mg/L (≈ 37 µM); against Staphylococcus aureus [3] it was 8 mg/L (≈ 18.5 µM); with Staphylococcus aureus [4], 8 mg/L (≈ 18.5 µM); against Enterococcus faecalis [5], 16 mg/L (≈ 37 µM). Further, the “growth inhibition (GI)” value in the test on Staphylococcus aureus [2] is “Active”.

With `C[C@@H]1C[C@H](C)CN(S(=O)(=O)c2ccc(C(=O)Nc3nnc(-c4cccs4)[nH]3)cc2)C1`, the “growth inhibition (GI)” value in the test on Staphylococcus aureus [2] was “inactive”.

With `C[C@@H]1C[C@H](C)CN(S(=O)(=O)c2ccc(C(=O)Nc3nnc(-c4ccc(F)cc4)o3)cc2)C1` (mixture of isomers), the MIC against Listeria monocytogenes, in the test with Enterococcus faecalis [1], with Staphylococcus aureus [3], with Staphylococcus aureus [4] and in the test with Enterococcus faecalis [5] was 4 mg/L throughout. Moreover, the “growth inhibition (GI)” value in the test on Staphylococcus aureus [2] was “Active”.

For `O=C(Nc1nnc(-c2ccco2)o1)c1ccc(S(=O)(=O)N2CCOCC2)cc1`, the “growth inhibition (GI)” value with Staphylococcus aureus [2] was “inactive”.

As to `CN(C)S(=O)(=O)c1ccc(C(=O)Nc2nnc(-c3ccc(F)cc3)o2)cc1`, the MIC amounted to 32 mg/L (≈ 82 µM) with Listeria monocytogenes; 32 mg/L (≈ 82 µM) in the test with Enterococcus faecalis [1]; 16 mg/L (≈ 41 µM) in the test on Staphylococcus aureus [3]; 16 mg/L (≈ 41 µM) in the test with Staphylococcus aureus [4]; 32 mg/L (≈ 82 µM) in the test on Enterococcus faecalis [5]. In the test on Staphylococcus aureus [2], the “growth inhibition (GI)” value is “Active”.

Turning to `C[C@@H]1CN(S(=O)(=O)c2ccc(C(=O)Nc3nnc(-c4cccs4)o3)cc2)C[C@H](C)O1`, the “growth inhibition (GI)” value with Staphylococcus aureus [2] is “inactive”.

`CCN(CC)S(=O)(=O)c1ccc(C(=O)Nc2nnc(-c3ccc(Cl)cc3)o2)cc1`: the MIC was 16 mg/L (≈ 36.8 µM) against Listeria monocytogenes; 16 mg/L (≈ 36.8 µM) against Enterococcus faecalis [1]; 16 mg/L (≈ 36.8 µM) against Staphylococcus aureus [3]; 16 mg/L (≈ 36.8 µM) in the test on Staphylococcus aureus [4]; 32 mg/L (≈ 73.6 µM) against Enterococcus faecalis [5]. In the test on Staphylococcus aureus [2], the “growth inhibition (GI)” value is “Active”.

With `COc1ccc(-c2nnc(NC(=O)c3ccc(S(=O)(=O)N4C[C@H](C)C[C@H](C)C4)cc3)o2)cc1` (mixture of isomers), the minimum inhibitory concentration (MIC) with Listeria monocytogenes, in the test with Enterococcus faecalis [1], against Staphylococcus aureus [3], in the test on Staphylococcus aureus [4] and with Enterococcus faecalis [5] was 4 mg/L in each case. In the test on Staphylococcus aureus [2], the “growth inhibition (GI)” value is “Active”.

As to `CC[C@H]1OC(=O)[C@H](C)[C@@H](O[C@H]2C[C@@](C)(OC)[C@@H](O)[C@H](C)O2)[C@H](C)[C@@H](O[C@@H]2O[C@H](C)C[C@H](N(C)C)[C@H]2O)[C@](C)(O)C[C@@H](C)C(=O)[C@H](C)[C@@H](O)[C@]1(C)O` [ERYTHROMYCIN], the minimal inhibitory concentration (MIC) was 32 mg/L (≈ 43.6 µM) in the test on Escherichia coli [6] and at most 1 mg/L in the test with Escherichia coli [7].

With `CN(CC1CCCO1)S(=O)(=O)c1ccc(C(=O)Nc2nnc(-c3ccccc3)o2)cc1` (stereo not given), the “growth inhibition (GI)” value in the test with Staphylococcus aureus [2] is “Active”.

With `O=C(Nc1nnc(-c2ccc(Cl)cc2)o1)c1ccc(S(=O)(=O)NC2CC2)cc1`, the MIC is 16 mg/L (≈ 38.2 µM) in the test on Listeria monocytogenes; 16 mg/L (≈ 38.2 µM) against Enterococcus faecalis [1]; 16 mg/L (≈ 38.2 µM) in the test with Staphylococcus aureus [3]; 16 mg/L (≈ 38.2 µM) against Staphylococcus aureus [4]; 32 mg/L (≈ 76.4 µM) against Enterococcus faecalis [5]. Besides, in the test with Staphylococcus aureus [2], the “growth inhibition (GI)” value is “Active”.

In the case of `C[C@@H]1C[C@H](C)CN(S(=O)(=O)c2ccc(C(=O)Nc3nnc(-c4cccc(C#N)c4)o3)cc2)C1` (mixture of isomers), the MIC in the test with Listeria monocytogenes was determined as 8 mg/L; in the test with Enterococcus faecalis [1], 16 mg/L; in the test on Staphylococcus aureus [3] it was 8 mg/L; against Staphylococcus aureus [4], 16 mg/L; with Enterococcus faecalis [5], 32 mg/L. The “growth inhibition (GI)” value in the test on Staphylococcus aureus [2] is “Active”.

Take `C[C@@H]1C[C@H](C)CN(S(=O)(=O)c2ccc(C(=O)Nc3nnc(-c4ccc([N+](=O)[O-])cc4)o3)cc2)C1` (mixture of isomers): the minimum inhibitory concentration (MIC) in the test with Listeria monocytogenes amounted to 32 mg/L; against Enterococcus faecalis [1] it was 32 mg/L; with Staphylococcus aureus [3], 16 mg/L; against Staphylococcus aureus [4], 32 mg/L; against Enterococcus faecalis [5], 64 mg/L. In addition, the “growth inhibition (GI)” value in the test on Staphylococcus aureus [2] was “Active”.

In the case of `C[C@@H]1C[C@H](C)CN(S(=O)(=O)c2ccc(C(=O)Nc3nnc(C4CCCO4)o3)cc2)C1` (stereo not given in full), the “growth inhibition (GI)” value with Staphylococcus aureus [2] is “inactive”.

With COLISTIN, the minimal inhibitory concentration (MIC) in the test on Pseudomonas aeruginosa, with Klebsiella pneumoniae and in the test on Acinetobacter baumannii was under 1 mg/L in each case.

With `C#CCNS(=O)(=O)c1ccc(C(=O)Nc2nnc(-c3ccc(Cl)cc3)o2)cc1`, the MIC with Listeria monocytogenes came out at 64 mg/L (≈ 154 µM); in the test on Enterococcus faecalis [1], 64 mg/L (≈ 154 µM); in the test with Staphylococcus aureus [3] it was 32 mg/L (≈ 76.8 µM); in the test on Staphylococcus aureus [4], 64 mg/L (≈ 154 µM); with Enterococcus faecalis [5], 64 mg/L (≈ 154 µM). Moreover, the “growth inhibition (GI)” value in the test with Staphylococcus aureus [2] was “Active”.

Take `CN(C)S(=O)(=O)c1ccc(C(=O)Nc2nnc(-c3ccc(Cl)cc3)o2)cc1`: the MIC came to 64 mg/L (≈ 157 µM) in the test with Listeria monocytogenes; 64 mg/L (≈ 157 µM) in the test with Enterococcus faecalis [1]; 32 mg/L (≈ 78.7 µM) in the test on Staphylococcus aureus [3]; 64 mg/L (≈ 157 µM) with Staphylococcus aureus [4]; 64 mg/L (≈ 157 µM) against Enterococcus faecalis [5]. Moreover, the “growth inhibition (GI)” value with Staphylococcus aureus [2] was “Active”.

Consider `COc1cccc(OC)c1C(=O)N[C@@H]1C(=O)N2[C@@H]1SC(C)(C)[C@@H]2C(=O)O` [METHICILLIN], for which the minimal inhibitory concentration (MIC) in the test on Staphylococcus aureus [3] was over 128 mg/L; in the test on Staphylococcus aureus [4], 2 mg/L (≈ 5.26 µM).

For `C[C@@H]1C[C@H](C)CN(S(=O)(=O)c2ccc(-c3nnc(-c4cccs4)o3)cc2)C1`, the “growth inhibition (GI)” value in the test with Staphylococcus aureus [2] was “inactive”.

For the compound `O=C(Nc1nnc(-c2cccs2)o1)c1ccccc1`, the “growth inhibition (GI)” value with Staphylococcus aureus [2] is “inactive”.
